This is a sample that favours compounds with a hit; in the whole collection about 2.8% have one here.
MC4R antag cAMP: MC4R antagonists of cAMP signaling, primary screen, cell-based, TR-FRET, antagonist arm of biased-ligand search | MC4R-expressing cells, MTII-stimulated cAMP, LANCE TR-FRET | Melanocortin receptor 4 (Homo sapiens), P32245 | 360,000 compounds, 0.48% hits | inhibition, % at 6.5 µM;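 active means inhibition above its plate's cutoff, the mean of tested wells on that plate plus 3 SD, cut at about 29% in these data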
Target sequence (P32245 whole entry, looked up): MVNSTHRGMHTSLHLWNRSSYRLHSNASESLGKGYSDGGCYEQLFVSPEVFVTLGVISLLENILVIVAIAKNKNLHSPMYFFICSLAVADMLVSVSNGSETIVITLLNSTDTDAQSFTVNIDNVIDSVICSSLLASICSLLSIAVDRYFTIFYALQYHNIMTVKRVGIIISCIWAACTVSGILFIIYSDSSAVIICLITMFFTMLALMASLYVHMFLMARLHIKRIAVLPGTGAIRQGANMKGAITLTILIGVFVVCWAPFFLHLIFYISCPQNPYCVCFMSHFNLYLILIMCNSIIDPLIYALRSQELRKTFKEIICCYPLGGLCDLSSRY
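System: U2OS cells stably expressing human melanocortin 4 receptor (MC4R). Reagent: Melanotan II challenge after compound preincubation. Doses: 6.5 µM. Times: 30-min compound, 1-h challenge, 1-h detection, room temperature. Measured by: TR-FRET with Eu-cAMP and labeled anti-cAMP, 671 nm. Replicates: singlicate.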
HTR2A ag: mouse Htr2a agonists via beta-arrestin recruitment, primary screen, cell-based, luminescence. activation, % at 7.6 µM. 360,000 compounds, 0.66% hits. CHO-K1 mHTR2A beta-arrestin complementation; percent of 30 µM serotonin response. AID 624169, 2012. 5-hydroxytryptamine receptor 2A (Mus musculus), P35363;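 active means activation above a run cutoff, the mean activation of all tested compounds plus 3 SD, cut at about 14% in these data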
EBI2 block: EBI2 receptor antagonists, beta-arrestin recruitment, primary screen, cell-based, luminescence, 7a,25-OHC stimulation, uHTS | inhibition, % at 5 µM | 7a,25-OHC stimulated | 360,000 compounds, 0.81% hits | G-protein coupled receptor 183 (Homo sapiens), P32249; in the data active means inhibition above about 38%;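 further: enzyme fragment complementation signal reports receptor beta-arrestin coupling in cells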
MC4R barr agon: MC4R agonists recruiting beta-arrestin, primary screen, cell-based, luminescence, agonist arm of biased-ligand search. Melanocortin receptor 4 (Homo sapiens), P32245. U2OS MC4R beta-arrestin complementation; percent of melanotan II response, DMSO zero. activation, % at 8.9 µM. 360,000 compounds, 0.98% hits. AID 540308, 2011;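 active means activation above a per-plate cutoff, the mean activation of sample wells on that plate plus 3 SD, cut at about 8% in these data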
EBI2 conf: EBI2 antagonist hit retest, beta-arrestin, confirmation, cell-based, single concentration, luminescence, 7a,25-OHC stimulation. shares compounds with EBI2 block. 7a,25-OHC antagonism. inhibition, % at 5 µM. 2,400 compounds, 29% hits. AID 651997, 2013;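 active means inhibition of at least 50%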
EBI2 agonist: EBI2 agonist activity of antagonist hits, confirmation, counter-screen for EBI2 antagonist project, cell-based, single concentration, agonist mode, luminescence; shares compounds with EBI2 block; EBI2-expressing cells, 60 min; 0% vehicle, 100% 7α,25-dihydroxycholesterol control; activation, % at 5 µM; 2,400 tested, under 10 active;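 active means activation of at least 50%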
bGal counter: E. coli beta-galactosidase enzyme inhibition, confirmation, counter-screen for EBI2 antagonist project, biochemical, luminescence, single concentration | shares compounds with EBI2 block | purified beta-galactosidase, luminescent Galacton Star, 15 min | inhibition, % at 5 µM | 2,400 compounds, 1% hits | AID 652176, 2013;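 active means replicate-average signal at least 3 plate SD below neutral wells, shown as high inhibition, flagging enzyme-inhibiting false positives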;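 further: higher means stronger loss of beta-gal luminescence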
Each line names hits and unclear results; the compound was inactive in the other large screens (follow-up assays come after a bar, where shown).

CC1C(c2ccccc2)OCCN1C(=S)NC(=O)c1ccccc1 (configuration not stated)	none
COc1ccc(/C=C(\C#N)C(=O)Nc2cc(S(=O)(=O)N3CCOCC3)ccc2N2CCCC2)cc1	EBI2 block 80 | EBI2 conf 84 | EBI2 agonist inactive | bGal counter inactive
CCN(C(=O)c1cc2cc3ccc(C)cc3nc2o1)c1ccc(OC)cc1	EBI2 block 42 | EBI2 conf 51 | EBI2 agonist inactive | bGal counter inactive
CCCOc1ccc(C(=O)Nc2ccc3c(c2)OCO3)cc1	EBI2 block 51.8 | EBI2 conf inactive | EBI2 agonist inactive | bGal counter inactive
CN(Cc1ccco1)C(=O)CSc1nc(C2CC2)n(-c2ccccc2)n1	none
O=C(Nc1ccc(F)c(Cl)c1)c1cc(C2CCCCN2C(=O)c2ccccc2)on1 (configuration not stated)	none
COc1ccc(OCC(=O)N2CCN(c3cccc(Cl)c3)CC2)cc1	EBI2 block 86 | EBI2 conf 71 | EBI2 agonist inactive | bGal counter inactive
O=C(NCCC1CCCCN1S(=O)(=O)c1cccs1)C(=O)Nc1ccc(F)cc1 (configuration not stated)	none
COc1ccc([C@H]2C[C@H](O)[C@@H](n3cc(-c4ccc(F)cc4)nn3)CN2CC2CCCCC2)cc1	none
Cc1ccc(N(C)C(=O)N2CCN(S(=O)(=O)c3ccc(C)cc3)CC2)cc1	none
CC(C)(C)NC(=O)C1CCN(C(=O)c2ccc(-c3ccccc3)cc2)CC1	EBI2 block 48 | EBI2 conf inactive | EBI2 agonist inactive | bGal counter inactive
COc1ccc(OCCNC(=O)C(c2ccccc2)c2ccccc2)cc1	EBI2 block 85.0 | EBI2 conf 52.4 | EBI2 agonist inactive | bGal counter inactive
O=C(Nc1cccc(-c2nnc(-c3ccco3)o2)c1)C(c1ccccc1)c1ccccc1	EBI2 block 77 | EBI2 conf inactive | EBI2 agonist inactive | bGal counter inactive
O=C(NCCOc1ccccc1)C(c1ccccc1)c1ccccc1	EBI2 block 53.4 | EBI2 conf inactive | EBI2 agonist inactive | bGal counter inactive
CC1(C(=O)NS(=O)(=O)c2ccc3c(c2)CCO3)CCN1C(=O)COc1ccc(Cl)cc1 (configuration not stated)	none
O=C1N/C(=N\N=C\c2ccco2)SC1Cc1ccccc1[N+](=O)[O-] (configuration not stated)	none
COc1cccc(NC(=O)C2CCC(CNS(=O)(=O)c3cccs3)CC2)c1 (configuration not stated)	EBI2 block 47 | EBI2 conf inactive | EBI2 agonist inactive | bGal counter inactive
CN1CCN(C(=O)c2ccc(-c3ccccc3)cc2)CC1	none
Cc1ccc2c(c1)-c1c(cnn1CC(=O)N(Cc1ccco1)C1CCCCC1)CO2	EBI2 block 47 | EBI2 conf inactive | EBI2 agonist inactive | bGal counter inactive
COc1ccccc1N1CCN(C(=O)/C=C/c2cccs2)CC1	EBI2 block 48 | EBI2 conf inactive | EBI2 agonist inactive | bGal counter inactive
C=CCN(CC=C)Cc1cc(=O)oc2cc(C)c(C)cc12	none (no result: MC4R antag cAMP, MC4R barr agon)
CCOc1ccc(S(=O)(=O)N2CCN(C(=O)COc3ccc(Br)cc3)CC2)cc1	EBI2 block 88 | EBI2 conf 81 | EBI2 agonist inactive | bGal counter inactive
CCN(CC)S(=O)(=O)c1ccc(N2CCCCC2)c(NC(=O)/C(C#N)=C/c2ccc(OC)cc2)c1	EBI2 block 42 | EBI2 conf inactive | EBI2 agonist inactive | bGal counter inactive
O=C(NCCc1ccc(Cl)cc1)C1CCN(S(=O)(=O)c2ccc(Br)s2)CC1	EBI2 block 51 | EBI2 conf inactive | EBI2 agonist inactive | bGal counter inactive
CC(=O)c1ccc(NC(=O)C2CCCNC2=O)cc1 (configuration not stated)	EBI2 block 55 | EBI2 conf inactive | EBI2 agonist inactive | bGal counter inactive
CC(C)n1c(=S)[nH]c2scc(-c3cccs3)c2c1=O	none
c1ccc(Cc2nnc(N3CCCCC3)c3ccccc23)cc1	none
Cc1ccsc1C1Nc2ccc3ncccc3c2C2=C1C(=O)CC(C)(C)C2 (configuration not stated)	EBI2 block 94 | EBI2 conf 76 | EBI2 agonist inactive | bGal counter inactive
Cc1ccc(C)c(S(=O)(=O)N2CCN(C(=O)CCNS(=O)(=O)c3ccc(C)c(C)c3)CC2)c1	none
CSc1nc(-c2ccc(Cl)cc2)c(C#N)c(=O)[nH]1	none
COc1cc(-c2nc3cc(C)ccn3c2NC2CCCCC2)ccc1-c1ccc(C(C)=O)cc1	EBI2 block 58.6 | EBI2 conf inactive | EBI2 agonist inactive | bGal counter inactive
Cc1ccc(N(C(=O)c2snc(C(N)=O)c2N)C(C(=O)NC2CCCC2)c2ccc(C)o2)cc1 (configuration not stated)	EBI2 block 67.8 | EBI2 conf 69.9 | EBI2 agonist inactive | bGal counter inactive
Cc1ccccc1NCC(=O)N/N=C\c1ccc2c(c1)OCO2	none
COc1cc2ccccc2cc1C(=O)NC1CCC(C)CC1 (configuration not stated)	EBI2 block 65 | EBI2 conf inactive | EBI2 agonist inactive | bGal counter inactive
COc1ccccc1Cn1c(C)c(C(=O)NCCC#N)sc1=O	none
CCOC(=O)c1cc(-c2ccccc2)sc1N	EBI2 block 46 | EBI2 conf 59 | EBI2 agonist inactive | bGal counter inactive
CCOC(=O)c1cccc(C2=CC(=O)C[C@H](c3ccc(Cl)cc3)C2)c1	none
COc1ccc(-n2c(Cc3cccn3C)nnc2SCC(=O)Nc2cccc(C)c2C)cc1	EBI2 block 49 | EBI2 conf inactive | EBI2 agonist inactive | bGal counter inactive
CCOC(=O)C1(Cc2cccc(OC)c2)CCCN(Cc2cc(OC)c(O)c(OC)c2)C1 (configuration not stated)	EBI2 block 82 | EBI2 conf 58 | EBI2 agonist inactive | bGal counter inactive
Cc1ccccc1OCCC(=O)N1CCN(S(=O)(=O)c2ccc(Br)cc2)CC1	EBI2 block 44 | EBI2 conf inactive | EBI2 agonist inactive | bGal counter inactive
Cc1cccc(OCC(=O)Nc2ccccc2N2CCCCC2)c1	EBI2 block 52.5 | EBI2 conf inactive | EBI2 agonist inactive | bGal counter inactive
O=C(NCc1ccc(F)cc1)c1cc(C2CCCN(C(=O)c3ccccn3)C2)on1 (configuration not stated)	none
